Screening results: PubChem BioAssay, several laboratories
CYP2C9 activ – CYP2C9 (human) activation. P11712. recombinant CYP2C9, luciferin-H conversion, luminescence; stronger effect = higher value; factor 1 = untreated enzyme, 0 = blocked. activation factor at 5 µM. hit rate 1.4% among 96,000;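 active = activation factor of 2 or more for CYP2C9 at a 5 µM dose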;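 note: 0 = sulfaphenazole-blocked wells and 1 = vehicle-only wells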
Target sequence (P11712 whole entry, looked up): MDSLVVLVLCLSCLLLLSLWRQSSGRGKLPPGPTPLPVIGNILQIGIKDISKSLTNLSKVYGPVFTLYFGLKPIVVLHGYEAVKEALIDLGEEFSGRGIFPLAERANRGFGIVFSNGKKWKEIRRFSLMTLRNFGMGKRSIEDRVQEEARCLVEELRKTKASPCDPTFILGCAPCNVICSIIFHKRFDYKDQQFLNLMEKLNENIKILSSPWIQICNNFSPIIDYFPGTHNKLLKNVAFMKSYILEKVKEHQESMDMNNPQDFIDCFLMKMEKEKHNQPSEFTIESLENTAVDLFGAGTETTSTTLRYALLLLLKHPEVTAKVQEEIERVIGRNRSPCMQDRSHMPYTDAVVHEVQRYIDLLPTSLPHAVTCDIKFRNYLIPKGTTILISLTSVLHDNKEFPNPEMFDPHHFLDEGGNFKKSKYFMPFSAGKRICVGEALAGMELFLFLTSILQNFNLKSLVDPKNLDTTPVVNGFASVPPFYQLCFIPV
Ecoli tolC – growth inhibitors of E. coli BW25113 tolC mutant. hit rate 2.2% among 65,000. OD615. AID 573. growth inhibition, % at 10 µM (by protocol);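 active = growth inhibition at or above a cutoff equal to the mean over every tested compound plus 3 SD, cut at about 60% in these data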;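 note: growth measured after 20 h incubation at 37 °C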
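Assay system: tolC-deleted E. coli BW25113. Medium: kanamycin-containing LB broth (50 µg/mL). Dosing: 10 µM final, single dose. Timing: bacterial growth with compound for 20 h at 37 °C. Detection: A615 absorbance measurement. Read-out basis: growth inhibition in percent.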
CYP2C19 activ – increases human CYP2C19 enzyme activity; P33261; recombinant CYP2C19, luciferin-H EGE luminescence; stronger effect = higher value; 0 = fully inhibited enzyme, 1 = untreated enzyme; activation factor at 5 µM; 96,000 tested, under 10 active;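 active = activation factor of at least 2 at 5 µM in the primary screen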;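 note: 0 = wells with 2.5 mM tranylcypromine and 1 = vehicle-only wells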
CYP2C9 inh – inhibitors of human CYP2C9 | P11712 | CYP2C9 Supersomes, luciferin-H conversion, luminescence | inhibition, % at 5 µM | hit rate 20% among 96,000 | AID 777;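 active = blocking of liver enzyme CYP2C9 beyond about 50% at 5 µM, limit read from the data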
E coli WT exp – blocks growth of wild type E. coli BW25113 | OD600 absorbance | growth inhibition, % at 100 µM | hit rate 0.15% among 98,000;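 active = growth inhibition above about 50% at one test dose, limit read from the data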;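 note: growth measured after 20 h incubation at 37 °C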
CYP2C19 inhib – inhibitors of human CYP2C19 | P33261 | CYP2C19 Supersomes, luciferin-H EGE luminescence, 30 min | inhibition, % at 5 µM | hit rate 21% among 96,000;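 active = CYP2C19 inhibition above a set limit at 5 µM in the primary screen, cut at about 50% in these data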;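 note: plate controls were negative control wells for no effect and 2.5 mM tranylcypromine positive control for full effect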
Starred values were filed as active, the others as inactive. Compounds with a hit are over-represented: about 29% of the library has one in this group of screens.

Results for CO/N=C/c1ccc(Sc2ccccc2)c([N+](=O)[O-])c1 ?
CYP2C9 activ: 0.3; CYP2C19 activ: 0.8; CYP2C9 inh: 74*; E coli WT exp: 6; CYP2C19 inhib: 16

How did CN1C(=O)CC(N2CCN(c3ccc(Cl)c(Cl)c3)CC2)C1=O (stereo not drawn) do in these assays?
CYP2C9 activ: 0.8; Ecoli tolC: 16; CYP2C19 activ: 0.5; CYP2C9 inh: 17; E coli WT exp: -1; CYP2C19 inhib: 47

How did CCOc1ccc(N2CC(=O)Nc3ccccc3NCC2=O)cc1 do in these assays?
CYP2C9 activ: 0.9; Ecoli tolC: 2; CYP2C19 activ: 0.9; CYP2C9 inh: 12; E coli WT exp: 6; CYP2C19 inhib: 9

Results for COC(=O)c1ccc(CSc2nc3ccccc3c(=O)n2-c2ccc(OC)c(OC)c2)o1 ?
CYP2C9 activ: 0; Ecoli tolC: 19; CYP2C19 activ: 0.1; CYP2C9 inh: 96*; E coli WT exp: 10; CYP2C19 inhib: 94*

What do the screens show for `Cc1ccc(S(=O)(=O)N2CCCC(C(=O)NCc3ccccn3)C2)cc1` (stereo not drawn)?
CYP2C9 activ: 1.9; Ecoli tolC: -8; CYP2C19 activ: 0.8; CYP2C9 inh: -87; E coli WT exp: 3; CYP2C19 inhib: 22

What do the screens show for `CCOc1ccc(S(=O)(=O)N(CC(=O)O)c2ccc(C)cc2)cc1`?
CYP2C9 activ: 0.5; Ecoli tolC: 4; CYP2C19 activ: 0.8; CYP2C9 inh: 46; E coli WT exp: 1; CYP2C19 inhib: 21

What do the screens show for `COc1ccc(-n2c(Cc3cccn3C)nnc2SCC(=O)Nc2ccc(C)cc2)cc1`?
CYP2C9 activ: 0.5; Ecoli tolC: 14; CYP2C19 activ: 0.9; CYP2C9 inh: 53*; E coli WT exp: 2; CYP2C19 inhib: 14

Results for Cn1ncc(Cl)c1C(=O)NC(=S)Nc1sc2c(c1C#N)CCCCC2 ?
CYP2C9 activ: 0.4; CYP2C19 activ: 0.8; CYP2C9 inh: 63*; E coli WT exp: -4; CYP2C19 inhib: 17

What do the screens show for `CCOC(=O)N1CCN(C(=O)CN(Cc2ccc(Cl)cc2)S(C)(=O)=O)CC1`?
CYP2C9 activ: 0.8; Ecoli tolC: -15; CYP2C19 activ: 0.5; CYP2C9 inh: 18; E coli WT exp: 7; CYP2C19 inhib: 48

How did Cc1ccc(Cl)cc1Nc1nc(-c2sc(NC(=O)C(C)(C)C)nc2C)cs1 do in these assays?
CYP2C9 activ: 0.7; CYP2C19 activ: 0.9; CYP2C9 inh: 30; E coli WT exp: 1; CYP2C19 inhib: 6

Results for C1=C(CCNCC2CC2)CCCC1 ?
CYP2C9 activ: 1.6; CYP2C19 activ: 0.5; CYP2C9 inh: -56; E coli WT exp: 1; CYP2C19 inhib: 54*

Results for CN1CCN(S(=O)(=O)c2ccc(SCCOc3ccccc3)nc2)CC1 ?
CYP2C9 activ: 1.4; Ecoli tolC: 17; CYP2C19 activ: 0.5; CYP2C9 inh: -43; E coli WT exp: -6; CYP2C19 inhib: 51*

Results for CC1Cc2ccccc2N1C(=O)CCn1c(=O)sc2ccccc21 (stereo not drawn) ?
Ecoli tolC: 19

Results for CCCc1cc(=O)[nH]c(SCc2ccccc2Cl)n1 ?
CYP2C9 activ: 0.3; CYP2C19 activ: 0.5; CYP2C9 inh: 72*; E coli WT exp: 5; CYP2C19 inhib: 50*

What do the screens show for `CCOC(=O)CCNC(=O)Nc1ccc2nc(C)n(Cc3cccc(Cl)c3)c(=O)c2c1`?
CYP2C9 activ: 0.2; Ecoli tolC: 14; CYP2C19 activ: 0.4; CYP2C9 inh: 81*; E coli WT exp: 2; CYP2C19 inhib: 62*

Results for Cc1ccc(-c2cn3c(=O)cc(C)[nH]c3n2)cc1 ?
CYP2C9 activ: 0.8; CYP2C19 activ: 0.8; CYP2C9 inh: 15; E coli WT exp: 0; CYP2C19 inhib: 20

What do the screens show for `COC(=O)c1ccccc1NC(=O)CSc1nnc(-c2ccoc2C)n1C`?
CYP2C9 activ: 0.7; Ecoli tolC: -6; CYP2C19 activ: 0.3; CYP2C9 inh: 32; E coli WT exp: 1; CYP2C19 inhib: 74*

Results for Cc1onc(-c2ccccc2Cl)c1C(=O)Oc1cc(N)n(S(=O)(=O)c2ccc(F)cc2)n1 ?
CYP2C9 activ: 0.9; Ecoli tolC: -4; CYP2C19 activ: 1.1; CYP2C9 inh: 12; E coli WT exp: -2; CYP2C19 inhib: -6

How did C=C(C)CSc1nc2c(c(=O)[nH]c(=O)n2C)n1Cc1ccccc1 do in these assays?
Ecoli tolC: 11

Results for CCc1cccc(CC)c1N(COC)C(=O)Cn1c(C(C)O)nc2ccccc21 (stereo not drawn) ?
CYP2C9 activ: 0.9; Ecoli tolC: 2; CYP2C19 activ: 0.9; CYP2C9 inh: 6; E coli WT exp: 5; CYP2C19 inhib: 6

How did CCC/C(O)=C1\C(=O)CCCC1=NCCCCCC(=O)O do in these assays?
CYP2C9 activ: 1; CYP2C19 activ: 1; CYP2C9 inh: 0; E coli WT exp: 1; CYP2C19 inhib: -2

Results for O=C(Nc1nccs1)c1ccc(NC(=O)c2ccco2)cc1 ?
CYP2C9 activ: 0.5; Ecoli tolC: -15; CYP2C19 activ: 0.8; CYP2C9 inh: 51*; E coli WT exp: -11; CYP2C19 inhib: 20

Results for COc1ccc(Oc2c(C=O)c3ccccc3n2C)cc1 ?
CYP2C9 activ: 1.3; CYP2C19 activ: 0.3; CYP2C9 inh: -34; E coli WT exp: 9; CYP2C19 inhib: 69*

How did CC(C)(C)C(=O)NC(=C(Cl)Cl)P(=O)(O)O do in these assays?
CYP2C9 activ: 1.1; Ecoli tolC: -22; CYP2C19 activ: 1.1; CYP2C9 inh: -14; E coli WT exp: 1; CYP2C19 inhib: -11

What do the screens show for `CCNC(=O)CN(CCc1ccccc1)S(C)(=O)=O`?
CYP2C9 activ: 0.8; Ecoli tolC: -12; CYP2C19 activ: 0.3; CYP2C9 inh: 18; E coli WT exp: -2; CYP2C19 inhib: 72*

Results for O=C(NCCOC(=O)C1COc2ccccc2O1)C1COc2ccccc2O1 (stereo not drawn) ?
CYP2C9 activ: 0.3; Ecoli tolC: 11; CYP2C19 activ: 0.1; CYP2C9 inh: 69*; E coli WT exp: 3; CYP2C19 inhib: 88*

What do the screens show for `CC1(C)CC(=O)C2=C(C1)OC(=O)C2(NC(=O)c1cccs1)C(F)(F)F` (stereo not drawn)?
CYP2C9 activ: 0.4; Ecoli tolC: -16; CYP2C19 activ: 1.1; CYP2C9 inh: 56*; E coli WT exp: -9; CYP2C19 inhib: -15

How did CCOC(=O)c1ccc(NC(=O)c2nn(CC)cc2Br)cc1 do in these assays?
CYP2C9 activ: 1.5; Ecoli tolC: 30; CYP2C19 activ: 0.7; CYP2C9 inh: -45; E coli WT exp: -4; CYP2C19 inhib: 31

Results for COc1cccc(CN(CC2CCCO2)S(=O)(=O)c2ccc(S(=O)(=O)NCC3CCCO3)cc2)c1OC (stereo not drawn) ?
CYP2C9 activ: 0.7; CYP2C19 activ: 0.9; CYP2C9 inh: 34; E coli WT exp: -4; CYP2C19 inhib: 13

What do the screens show for `COc1ccccc1-c1cc(C(=O)NCc2ccc(Cl)cc2)no1`?
CYP2C9 activ: 3.2*; Ecoli tolC: -4; CYP2C19 activ: 0.7; CYP2C9 inh: -220; E coli WT exp: -3; CYP2C19 inhib: 29
